{"source": "ChEMBL document CHEMBL3272168", "about": "“Benzodipyran derivatives with antiallergic activity” (1976)"}
{"system": "Rattus norvegicus", "test": "Antiallergic activity in iv dosed sensitized Sprague-Dawley rat assessed as inhibition of passive cutaneous anaphylaxis", "assay_type": "functional", "conditions": "read-out: ID50 (the source's name)", "how_it_was_run": "(§1)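 Female Sprague-Dawley rats (80–100 g, groups of five) got 0.1 ml intradermal flank injections of rat anti-N. braziliensis reaginic serum, diluted 1 in 8 to 1 in 32. After 24 h they were challenged iv with worm antigen (25 mg/kg protein) plus Evans blue (25 mg/kg). Compound in saline was given iv with the challenge. Rats were killed at 30 min and dye spots graded 0–4. % inhibition = 100 − 100 × treated/control mean score. ID50 was interpolated from a log-dose plot.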", "units": {"ED50": "mg/kg"}}
{"smiles": "COc1c2c(=O)cc(C(=O)[O-])oc2cc2oc(C(=O)[O-])cc(=O)c12.[Na+].[Na+]", "ED50": 0.32}
{"smiles": "C=CCc1c(OC)c2c(=O)cc(C(=O)[O-])oc2c2c(=O)cc(C(=O)[O-])oc12.[Na+].[Na+]", "ED50": 0.22}
{"smiles": "CCCc1c2oc(C(=O)[O-])cc(=O)c2cc2c(=O)cc(C(=O)[O-])oc12.[Na+].[Na+]", "ED50": 0.05}
{"smiles": "CCc1c2oc(C(=O)[O-])cc(=O)c2c(C)c2c(=O)cc(C(=O)[O-])oc12.[Na+].[Na+]", "ED50": 0.03}
{"smiles": "COc1cc2oc(C(=O)[O-])cc(=O)c2c2oc(C(=O)[O-])cc(=O)c12.[Na+].[Na+]", "ED50": 0.73}
{"smiles": "CCOCc1c2oc(C(=O)[O-])cc(=O)c2cc2c(=O)cc(C(=O)[O-])oc12.[Na+].[Na+]", "ED50": 0.33}
{"smiles": "O=C([O-])c1cc(=O)c2cc3c(=O)cc(C(=O)[O-])oc3c([N+](=O)[O-])c2o1.[Na+].[Na+]", "ED50": 1.6}
{"smiles": "Cc1c2oc(C(=O)[O-])cc(=O)c2cc2c(=O)cc(C(=O)[O-])oc12.[Na+].[Na+]", "ED50": 0.25}
{"smiles": "O=C([O-])c1cc(=O)c2cc3c(=O)cc(C(=O)[O-])oc3cc2o1.[Na+].[Na+]", "ED50": 0.18}
{"smiles": "O=C([O-])c1cc(=O)c2c(OCC(O)COc3cccc4oc(C(=O)[O-])cc(=O)c34)cccc2o1.[Na+].[Na+]", "note": "[CROMOLYN SODIUM]", "ED50": 1.2}
{"smiles": "Cc1cc(=O)oc2c1c1oc(C(=O)[O-])cc(=O)c1c1oc(C(=O)[O-])cc(=O)c21.[Na+].[Na+]", "ED50": 4.24}
{"smiles": "C=CCOc1cc2oc(C(=O)[O-])cc(=O)c2c2oc(C(=O)[O-])cc(=O)c12.[Na+].[Na+]", "ED50": 0.62}
{"smiles": "CCc1c2oc(C(=O)[O-])cc(=O)c2cc2c(=O)cc(C(=O)[O-])oc12.[Na+].[Na+]", "ED50": 0.1}
{"smiles": "O=C([O-])c1cc(=O)c2c(cc(O)c3c(=O)cc(C(=O)[O-])oc32)o1.[Na+].[Na+]", "ED50": 5}
{"smiles": "CCCc1c(OC)c2c(=O)cc(C(=O)[O-])oc2c2c(=O)cc(C(=O)[O-])oc12.[Na+].[Na+]", "ED50": 0.18}
{"smiles": "O=C([O-])c1cc(=O)c2c(o1)c1c(c3c(=O)cc(C(=O)[O-])oc32)OCC1.[Na+].[Na+]", "ED50": 0.35}
{"smiles": "CCOc1cc2oc(C(=O)[O-])cc(=O)c2c2oc(C(=O)[O-])cc(=O)c12.[Na+].[Na+]", "ED50": 0.38}
{"smiles": "O=C([O-])c1cc(=O)c2cc3oc(C(=O)[O-])cc(=O)c3cc2o1.[Na+].[Na+]", "ED50": 0.68}
{"smiles": "O=C([O-])c1cc(=O)c2c(ccc3c(=O)cc(C(=O)[O-])oc32)o1.[Na+].[Na+]", "ED50": 7.6}
{"smiles": "CCCCc1c2oc(C(=O)[O-])cc(=O)c2cc2c(=O)cc(C(=O)[O-])oc12.[Na+].[Na+]", "ED50": 0.05}
{"smiles": "O=C([O-])c1cc(=O)c2c(o1)c(Cl)cc1c(=O)cc(C(=O)[O-])oc12.[Na+].[Na+]", "ED50": "> 10"}
{"smiles": "CCCc1c2oc(C(=O)[O-])cc(=O)c2c(OC)c2c(=O)cc(C(=O)[O-])oc12.[Na+].[Na+]", "ED50": 0.1}
{"smiles": "CCc1cc2c(=O)cc(C(=O)[O-])oc2c2c(=O)cc(C(=O)[O-])oc12.[Na+].[Na+]", "ED50": 10}
{"system": "Rattus norvegicus", "test": "Antiallergic activity in sensitized Sprague-Dawley rat assessed as inhibition of passive cutaneous anaphylaxis at 1 mg/kg, iv", "assay_type": "functional", "conditions": "not given", "how_it_was_run": "as §1", "units": {"inhibition in vivo at 1 mg/kg": "%"}}
{"smiles": "CCCc1c2oc(C(=O)[O-])cc(=O)c2c(OC)c2c(=O)cc(C(=O)[O-])oc12.[Na+].[Na+]", "inhibition in vivo at 1 mg/kg": 100}
